Results collected from several papers.
Organism: Leishmania major
Observed: parasite growth
Setting: promastigote

CC(=O)Oc1ccc(-c2oc3cc(OC(C)=O)cc(O)c3c(=O)c2OC(C)=O)cc1 gave an IC50 of 14.9 µM (48 h).
For CC1(C)OB(CC2c3ccccc3C(=O)N2C2CCCCC2)OC1(C)C (stereo not drawn), the IC50 was 11.5 µM.
For Cc1nc2ccc(Cl)cn2c1C(=O)N1CCN(Cc2cn(-c3cccc(Cl)c3)nn2)CC1, the IC50 was 47.1 µM (resazurin; 72 h).
C[C@@H]1[C@H](O)[C@@H](C)/C=C/C=C/C=C/C=C/C=C/C=C/C=C/[C@H](O[C@@H]2O[C@H](C)[C@@H](O)[C@H](N)[C@@H]2O)C[C@@H]2O[C@](O)(C[C@@H](O)C[C@@H](O)[C@H](O)CC[C@@H](O)C[C@@H](O)CC(=O)O[C@H]1C)C[C@H](O)[C@H]2C(=O)O has an IC50 of 3.68 µM (48 h).
O=S(=O)(c1ccc(-c2ccc3ncnc(Nc4ccc(OCc5ccccc5)c(Cl)c4)c3c2)cc1)N1CCOCC1 has an EC50 of 0.47 µM (resazurin).
With CCCCCCCCCc1cn(CCN2CCN(C(=O)c3c(C)nc4ccc(Cl)cn34)CC2)nn1 the IC50 was 62 µM (resazurin; 72 h).
C[C@@H]1[C@H](O)[C@@H](C)/C=C/C=C/C=C/C=C/C=C/C=C/C=C/[C@H](O[C@@H]2O[C@H](C)[C@@H](O)[C@H](N)[C@@H]2O)C[C@@H]2O[C@](O)(C[C@@H](O)C[C@@H](O)[C@H](O)CC[C@@H](O)C[C@@H](O)CC(=O)O[C@H]1C)C[C@H](O)[C@H]2C(=O)O gave an IC50 of 0.83 µM.
For CCCc1cn(CCN2CCN(C(=O)c3c(C)nc4ccc(Cl)cn34)CC2)nn1, the IC50 was 475 µM (resazurin; 72 h).
The IC50 of C[C@@H]1[C@H](O)[C@@H](C)/C=C/C=C/C=C/C=C/C=C/C=C/C=C/[C@H](O[C@@H]2O[C@H](C)[C@@H](O)[C@H](N)[C@@H]2O)C[C@@H]2O[C@](O)(C[C@@H](O)C[C@@H](O)[C@H](O)CC[C@@H](O)C[C@@H](O)CC(=O)O[C@H]1C)C[C@H](O)[C@H]2C(=O)O is reported as 0.243 µM (24 h).
